Laboratory results: ChEMBL document CHEMBL1817613, “Antitumor actinopyranones produced by Streptomyces albus POR-04-15-053 isolated from a marine sediment” (J Nat Prod, 2011)
pIC50: −log10 of the molar value. Counter-ions that a name gives are not always drawn. Active and inactive are the calls of the source. No cut-off for these calls is given here.

Legend:
MDA-MB-231 = test: Antitumor activity against human MDA-MB-231 cells after 72 hrs by SRB assay; assay type: functional; conditions: MDA-MB-231, 72 h
Procedure, shortened: (§1)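 Cells kept in RPMI with 10% fetal calf serum, 2 mM L-glutamine, penicillin/streptomycin, 37 °C, 5% CO2. Triplicate cultures exposed 72 h to 10 concentrations from 10 to 0.0026 μg/mL. Fixed in 1% glutaraldehyde, stained with 0.4% SRB for 30 min, dye extracted in 10 mM Trizma base, absorbance at 490 nm. Doxorubicin positive control. GI50, TGI and LC50 interpolated from nonlinear-regression dose-response curves (mean ± SD).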

HT-29 = test: Antitumor activity against human HT-29 cells after 72 hrs by SRB assay; assay type: functional; conditions: HT-29, 72 h; procedure, shortened: as §1
[1] = molecular target: T1, Epidermal growth factor receptor (Homo sapiens, UniProt P00533); test: Inhibition of EGFR autophosphorylation in human HeLa cells preincubated for 30 mins prior to EGF stimulation by Western blotting; assay type: cell-based
T1 sequence (P00533 whole entry): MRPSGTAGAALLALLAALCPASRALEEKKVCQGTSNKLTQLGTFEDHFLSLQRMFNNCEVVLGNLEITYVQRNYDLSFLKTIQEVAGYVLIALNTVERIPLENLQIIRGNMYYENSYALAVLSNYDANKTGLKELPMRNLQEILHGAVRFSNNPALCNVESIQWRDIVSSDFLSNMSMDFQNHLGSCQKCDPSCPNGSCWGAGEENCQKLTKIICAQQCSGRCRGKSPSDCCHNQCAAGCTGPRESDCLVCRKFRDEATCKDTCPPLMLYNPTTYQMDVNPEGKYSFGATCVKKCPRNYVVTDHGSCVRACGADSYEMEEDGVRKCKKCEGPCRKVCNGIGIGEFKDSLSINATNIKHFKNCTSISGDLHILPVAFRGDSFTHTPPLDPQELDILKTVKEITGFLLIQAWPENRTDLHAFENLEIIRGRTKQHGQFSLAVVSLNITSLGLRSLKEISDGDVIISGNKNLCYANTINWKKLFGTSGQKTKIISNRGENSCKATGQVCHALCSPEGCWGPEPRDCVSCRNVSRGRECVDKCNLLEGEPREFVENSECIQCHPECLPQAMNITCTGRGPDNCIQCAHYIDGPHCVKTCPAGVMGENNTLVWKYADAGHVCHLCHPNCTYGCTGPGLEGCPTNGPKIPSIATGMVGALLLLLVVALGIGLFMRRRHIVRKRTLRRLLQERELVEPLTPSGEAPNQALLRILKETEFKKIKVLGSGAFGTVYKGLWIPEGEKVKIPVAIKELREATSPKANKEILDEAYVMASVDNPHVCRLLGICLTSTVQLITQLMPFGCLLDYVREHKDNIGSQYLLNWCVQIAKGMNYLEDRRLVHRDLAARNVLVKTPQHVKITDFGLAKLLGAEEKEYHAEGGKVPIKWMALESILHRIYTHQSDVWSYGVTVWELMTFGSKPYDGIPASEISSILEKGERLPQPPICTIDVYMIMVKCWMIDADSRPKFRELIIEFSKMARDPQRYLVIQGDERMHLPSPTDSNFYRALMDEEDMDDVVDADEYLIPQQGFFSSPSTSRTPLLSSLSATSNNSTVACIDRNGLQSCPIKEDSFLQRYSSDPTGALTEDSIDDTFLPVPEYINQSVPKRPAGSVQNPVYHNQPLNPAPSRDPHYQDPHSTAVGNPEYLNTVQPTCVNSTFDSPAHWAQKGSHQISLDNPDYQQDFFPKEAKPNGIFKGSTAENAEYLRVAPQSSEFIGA
Procedure, shortened: (§2)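 Cells preincubated 30 min with vehicle, AG1478 or compound, then treated with EGF for 10 min. Lysed on ice 15 min in Tris-HCl pH 7.5/NaCl/NP-40/EDTA buffer with protease inhibitors, cleared at 14000g for 30 min at 4 °C. Equal extract amounts run on SDS-PAGE and blotted to PVDF. Probed for phospho-EGFR, phospho-ERK and phospho-JNK, then reprobed for total ERK and JNK.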

[2] = molecular target: T1, Epidermal growth factor receptor; test: Inhibition of EGFR-induced JNK1 phosphorylation in human HeLa cells preincubated for 30 mins prior to EGF stimulation by Western blotting; assay type: cell-based; procedure, shortened: as §2
HeLa [3] = test: Effect on total JNK1 level in human HeLa cells preincubated for 30 mins prior to EGF stimulation by Western blotting; assay type: functional, cell-based; procedure, shortened: as §2
[4] = molecular target: T1, Epidermal growth factor receptor; test: Inhibition of EGFR-induced ERK phosphorylation in human HeLa cells preincubated for 30 mins prior to EGF stimulation by Western blotting; assay type: cell-based; procedure, shortened: as §2
HeLa [5] = test: Effect on total ERK2 level in human HeLa cells preincubated for 30 mins prior to EGF stimulation by Western blotting; assay type: functional, cell-based; procedure, shortened: as §2
A549 = test: Antitumor activity against human A549 cells after 72 hrs by SRB assay; assay type: functional; conditions: A549, 72 h; for CC50: read-out: LC50 (the source's name); procedure, shortened: as §1
[6] = molecular target: HIF-1alpha (Homo sapiens); test: Inhibition of HIF1alpha activation in human HeLa cells stimulated with deferoxamine by luciferase reporter gene assay
[7] = molecular target: beta-catenin (Homo sapiens); test: Inhibition of beta-catenin activation in human SW480 cells by luciferase reporter gene assay
[8] = molecular target: T1, Epidermal growth factor receptor; test: Inhibition of EGFR-induced AP1 activation in human HeLa cells preincubated for 1 hr prior to EGF stimulation by luciferase reporter gene assay; assay type: cell-based
[9] = molecular target: T1, Epidermal growth factor receptor; test: Inhibition of EGFR-induced ERK phosphorylation in human HeLa cells preincubated for 4 hrs prior to EGF stimulation by Western blotting; assay type: cell-based
Procedure, shortened: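 Cells preincubated 4 h with vehicle, AG1478 or compound before a 10 min EGF treatment. Lysates cleared at 14000g for 30 min at 4 °C, resolved by SDS-PAGE and blotted to PVDF. Probed for phospho-ERK and reprobed for total ERK.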

SMILES	GI50 (MDA-MB-231)	LC50 (concentration killing 50% of cells) (MDA-MB-231)	TGI (MDA-MB-231)	GI50 (HT-29)	LC50 (HT-29)	TGI (HT-29)	inhibition [1]	inhibition [2]	Activity (HeLa [3])	inhibition [4]	Activity (HeLa [5])	GI50 (A549)	TGI (A549)	CC50 (A549)	pIC50 [6]	pIC50 [7]	pIC50 [8]	inhibition [9]
C/C=C(\C)C(O)C(C)/C=C(C)/C=C/CC(C)/C=C/c1oc(OC)c(CC)c(=O)c1C (configuration not stated)	> 22000 nM	> 22000 nM	> 22000 nM	21500 nM	> 22000 nM	> 22000 nM	inactive	Active	inactive	inactive	inactive	18600 nM	> 22000 nM	> 22000 nM				
COc1cccc2c1C(=O)c1c(O)c3c(c(O)c1C2=O)C[C@@](O)(C(=O)CO)C[C@@H]3O[C@H]1C[C@H](N)[C@H](O)[C@H](C)O1 [DOXORUBICIN HYDROCHLORIDE]	90 nM		180 nM	150 nM		180 nM						60 nM	200 nM	590 nM				
C/C=C(\C)C(O[C@@H]1O[C@H](CO)[C@@H](O)[C@H](O)[C@H]1O)C(C)/C=C(C)/C=C/CC(C)/C=C/c1oc(OC)c(C)c(=O)c1C (some centres not stated)	500 nM	1010 nM	690 nM		240 nM		inactive		inactive	inactive	inactive	530 nM	760 nM	1160 nM	7.22	6.77	6.80	
COc1cc2ncnc(Nc3cccc(Cl)c3)c2cc1OC							Active											
C/C=C(\C)C(O[C@@H]1O[C@H](CO)[C@@H](O)[C@H](O)[C@H]1O)C(C)/C=C(C)/C=C/CC(C)/C=C/c1oc(OC)c(CC)c(=O)c1C (some centres not stated)	240 nM	820 nM	430 nM	380 nM	4680 nM	1230 nM						280 nM	520 nM	1080 nM				
C/C=C(\C)[C@H](O)[C@H](C)/C=C(C)/C=C/CC(C)/C=C/c1oc(OC)c(C)c(=O)c1C (some centres not stated)	10500 nM	> 22000 nM	> 22000 nM	10800 nM	11500 nM	10800 nM	inactive		inactive	Active	inactive	5000 nM	13500 nM	> 22000 nM	6.33	6.18	> 8.15	Active
